We go through two compounds from PMC2211770 (The Journal of Experimental Medicine, 2004).

Residues, ends and D or L forms follow the SMILES beside them. *: point of attachment. Cbz = O=C(OCc1ccccc1)*; CH2F = FC* Where only a bound is given, the exact number is not on record here.

The test system of series [1] is DNA fragmentation in cultured primary rat thymocytes. Kind of series: DNA fragmentation. The format is cell-based. Put shortly:
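Thymocytes were cultured for 24 h at 10 × 10^6 cells/ml in CytoSF4 plus l-glutamine and antibiotics, with test compound at a range of concentrations. Cells fixed 30 min on ice in 70% EtOH and stained in PBS/0.1% Triton X-100/RNase A/25 μg/ml PI. Subdiploid DNA by flow cytometry, 20,000 events, duplicate samples, debris gated out on forward scatter. IC50 by 4-parameter fit.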

Series [2] relates to αII-spectrin cleavage in cultured primary rat thymocytes. Kind of series: αII-spectrin cleavage in cultured primary rat thymocytes. The format is cell-based. The note with it: read-out: IC50 spectrin, average of two to four experiments (single for zVAD-fmk and M808). The method, boiled down:
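Rat thymocytes, isolated by tissue grinding in cold PBS/glucose/glutamine/1% FBS and filtered, were kept 24 h at 10 × 10^6 cells/ml in CytoSF4 with l-glutamine and antibiotics over a test compound concentration series. The read-out is the caspase-3-generated p120 αII-spectrin neoepitope. IC50 from a 4-parameter curve fit.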

Series [3] has as its system basal apoptotic parameters. Description: Basal apoptotic parameters in sham-operated animals. The note with it: sham-operated animals (unpublished data). The format is in vivo, rat.
Series [4] addresses T1, Recombinant human caspase-10 (Homo sapiens, UniProt Q92851).
T1 sequence (Q92851 220-415 limits assumed): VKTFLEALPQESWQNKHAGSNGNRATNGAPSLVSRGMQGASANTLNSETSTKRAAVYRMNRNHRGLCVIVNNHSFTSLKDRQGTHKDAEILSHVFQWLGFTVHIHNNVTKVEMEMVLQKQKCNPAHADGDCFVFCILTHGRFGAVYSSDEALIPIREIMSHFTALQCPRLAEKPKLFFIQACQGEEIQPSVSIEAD
T1 sequence (Q92851 416-521 limits assumed): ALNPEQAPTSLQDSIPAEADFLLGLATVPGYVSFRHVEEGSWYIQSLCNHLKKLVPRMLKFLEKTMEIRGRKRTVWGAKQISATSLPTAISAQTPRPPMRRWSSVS
Kind of series: M867 potency against recombinant human caspase-10. The format is biochemical.

In series [5] the target is T2, Recombinant human caspase-4 (Homo sapiens, UniProt P49662).
T2 sequence (P49662 81-270 limits assumed): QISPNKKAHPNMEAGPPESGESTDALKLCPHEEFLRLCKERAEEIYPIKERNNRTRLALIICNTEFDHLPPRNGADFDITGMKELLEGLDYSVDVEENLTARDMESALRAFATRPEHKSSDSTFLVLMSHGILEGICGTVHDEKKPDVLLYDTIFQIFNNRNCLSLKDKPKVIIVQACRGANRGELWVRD
T2 sequence (P49662 290-377 limits assumed): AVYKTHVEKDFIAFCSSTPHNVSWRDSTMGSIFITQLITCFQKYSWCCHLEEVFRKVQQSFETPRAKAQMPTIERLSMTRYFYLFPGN
Description: M867 potency against recombinant human caspase-4. The format is biochemical.

Series [6] in a line: Drug levels in plasma, blood and spleen of rats under continuous i.v. infusion. The format is in vivo. The note with it: rat, intravenous, 2 mg/kg/h. The method, boiled down:
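Test compound was given to rats by continuous i.v. infusion after a 2 ml/kg bolus, delivered at 2 ml/h/kg for 24 h. Dose rates were 2 mg/kg/h for plasma and spleen levels, and 0.5 or 1.5 mg/kg/h for blood levels.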

The target of series [7] is T3, Recombinant human caspase-6 (Homo sapiens, UniProt P55212).
T3 sequence (P55212 24-179 limits assumed): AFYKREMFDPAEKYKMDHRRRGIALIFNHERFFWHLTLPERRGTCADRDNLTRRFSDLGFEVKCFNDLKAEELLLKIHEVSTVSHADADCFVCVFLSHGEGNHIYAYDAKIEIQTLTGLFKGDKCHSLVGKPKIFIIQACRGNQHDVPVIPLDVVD
T3 sequence (P55212 194-293 limits assumed): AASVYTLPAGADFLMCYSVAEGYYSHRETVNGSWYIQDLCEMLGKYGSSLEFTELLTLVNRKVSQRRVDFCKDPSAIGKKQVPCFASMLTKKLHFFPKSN
Description: M867 potency against recombinant human caspase-6. The format is biochemical.

Series [8] has as its system αII-spectrin cleavage in thymocytes. Description: αII-spectrin cleavage in the thymus of CLP-induced septic rats. The format is in vivo, rat. To be noted: for Spectrin cleavage OD (±SE): thymus 24 h. Put shortly:
(§1)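 CLP then followed: the ligated cecum was pierced through and through with a 20-gauge cannula and a silk thread was left in place for leakage. Shams had the cecum exteriorized only. Rats got 1 c.c. saline s.c., then a 2 ml/kg i.v. bolus of vehicle or test compound and 2 ml/h/kg infusion for 24 h. In the titration, doses were 0–10 mg/kg/h with one rat per dose. Thymus taken 24 h post-surgery.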

Series [9] deals with DNA fragmentation in thymocytes. Description: DNA fragmentation. The note with it: for Percentage of subdiploid cells (±SE): thymus 24 h. The format is in vivo, rat. Put shortly:
as §1

Series [10] deals with T4, Recombinant human caspase-7 (Homo sapiens, UniProt P55210).
T4 sequence (P55210 24-198 limits assumed): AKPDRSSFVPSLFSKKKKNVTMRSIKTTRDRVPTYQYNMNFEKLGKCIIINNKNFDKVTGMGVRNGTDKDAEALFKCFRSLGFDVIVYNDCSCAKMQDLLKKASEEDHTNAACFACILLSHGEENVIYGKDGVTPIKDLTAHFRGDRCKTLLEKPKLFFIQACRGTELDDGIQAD
T4 sequence (P55210 207-303 limits assumed): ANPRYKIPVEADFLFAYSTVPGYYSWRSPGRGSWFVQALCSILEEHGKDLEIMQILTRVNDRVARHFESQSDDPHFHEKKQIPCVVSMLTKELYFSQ
Kind of series: M867 potency against recombinant human caspase-7. The format is biochemical.

The target of series [11] is Recombinant human caspase-8 (Homo sapiens, UniProt Q14790). Kind of series: M867 potency against recombinant human caspase-8. The format is biochemical.
Series [12] concerns the target T5, Recombinant human caspase-1 (Homo sapiens, UniProt P29466).
T5 sequence (P29466 120-297 limits assumed): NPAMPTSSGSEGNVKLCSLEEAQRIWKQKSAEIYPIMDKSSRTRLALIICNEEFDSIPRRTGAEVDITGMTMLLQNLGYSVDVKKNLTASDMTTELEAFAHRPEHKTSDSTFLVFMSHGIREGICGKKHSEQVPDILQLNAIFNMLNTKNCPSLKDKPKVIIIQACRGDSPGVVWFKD
T5 sequence (P29466 317-404 limits assumed): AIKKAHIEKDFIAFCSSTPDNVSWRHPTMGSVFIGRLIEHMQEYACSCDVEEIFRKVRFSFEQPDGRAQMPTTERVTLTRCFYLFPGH
Kind of series: M867 potency against recombinant human caspase-1. The format is biochemical.

Series [13] addresses T6, Recombinant human caspase-2 (Homo sapiens, UniProt P42575).
T6 sequence (P42575 170-325 limits assumed): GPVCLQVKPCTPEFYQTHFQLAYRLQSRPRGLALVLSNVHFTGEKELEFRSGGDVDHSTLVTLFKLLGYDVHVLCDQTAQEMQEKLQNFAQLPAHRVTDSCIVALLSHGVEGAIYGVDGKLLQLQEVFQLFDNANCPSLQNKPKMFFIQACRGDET
T6 sequence (P42575 348-452 limits assumed): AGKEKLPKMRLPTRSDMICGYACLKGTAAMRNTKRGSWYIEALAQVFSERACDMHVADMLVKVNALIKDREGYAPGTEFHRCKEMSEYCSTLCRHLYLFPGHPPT
Description: M867 potency against recombinant human caspase-2. The format is biochemical.

For series [14], the target named is T7, Recombinant human caspase-3 (Homo sapiens, UniProt P42574).
T7 sequence (P42574 29-175 limits assumed): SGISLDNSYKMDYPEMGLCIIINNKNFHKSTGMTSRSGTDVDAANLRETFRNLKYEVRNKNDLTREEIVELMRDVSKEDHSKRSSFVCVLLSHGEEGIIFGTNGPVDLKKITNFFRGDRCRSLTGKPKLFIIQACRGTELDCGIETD
T7 sequence (P42574 176-277 limits assumed): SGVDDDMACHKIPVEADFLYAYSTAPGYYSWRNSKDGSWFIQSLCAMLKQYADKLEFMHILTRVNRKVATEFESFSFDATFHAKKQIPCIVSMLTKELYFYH
Kind of series: M867 potency against recombinant human caspase-3. The format is biochemical.

Series [15] relates to caspase-3 processing. Kind of series: Caspase-3 Western blotting on thymus extracts of CLP rats dosed with M867. The format is in vivo, rat. To be noted: all M867 doses. The method, boiled down: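 Female Sprague-Dawley rats (250–300 g) had CLP via a 20-gauge through-and-through cecal puncture with a silk wick. Test compound was given as an i.v. femoral catheter bolus (2 ml/kg) then infused at 0–10 mg/kg/h for 24 h (vehicle n = 6; n = 1 per dose). Thymus lysates (40 μg, heat-denatured) were run on 10–20% SDS-PAGE and probed with rabbit anti-caspase-3 (1:2,000) and HRP anti-rabbit, with chemiluminescent detection.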

Series [16] addresses T8, Recombinant human caspase-5 (Homo sapiens, UniProt P51878).
T8 sequence (P51878 137-327 limits assumed): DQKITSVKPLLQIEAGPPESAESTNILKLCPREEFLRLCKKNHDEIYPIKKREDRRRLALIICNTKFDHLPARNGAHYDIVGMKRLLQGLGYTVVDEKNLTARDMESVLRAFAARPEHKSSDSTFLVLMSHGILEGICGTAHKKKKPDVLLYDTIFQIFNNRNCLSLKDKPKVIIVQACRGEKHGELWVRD
T8 sequence (P51878 347-434 limits assumed): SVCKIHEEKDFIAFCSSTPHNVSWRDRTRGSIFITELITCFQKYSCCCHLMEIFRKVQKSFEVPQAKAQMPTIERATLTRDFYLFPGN
Description: M867 potency against recombinant human caspase-5. The format is biochemical.

The mark [17] stands for this setting: crude extrapolation, septic rats (Fig. 4).
Where [18] appears, read: septic rats, continuous i.v. infusion.

Chain of Recombinant human caspase-8 (Q14790 217-374 limits assumed): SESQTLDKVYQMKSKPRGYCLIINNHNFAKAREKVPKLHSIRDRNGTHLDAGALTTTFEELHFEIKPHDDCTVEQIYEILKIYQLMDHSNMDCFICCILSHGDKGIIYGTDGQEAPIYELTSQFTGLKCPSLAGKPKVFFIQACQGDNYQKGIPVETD
Chain of Recombinant human caspase-8 (Q14790 385-479 limits assumed): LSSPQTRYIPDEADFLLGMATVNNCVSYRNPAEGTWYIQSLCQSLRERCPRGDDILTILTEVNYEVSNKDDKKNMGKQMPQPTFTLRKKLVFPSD

`COC(=O)C[C@H](NC(=O)[C@H](C)NC(=O)[C@@H](NC(=O)OCc1ccccc1)C(C)C)C(=O)CF` [zVAD-fmk, zVAD-fluoromethyl ketone, reference compound] (Cbz-Val-Ala-Asp(OMe)-CH2F): the IC50 in series [1] (read-out: IC50 subdiploid, cultured rat thymocytes, average of two to four experiments (single for zVAD-fmk and M808)) is 25000 nM; in series [2], 600 nM.
In the case of `CCCCCN(C)CC(=O)[C@H](CC(=O)O)NC(=O)[C@H](CC)n1cc(C(C)(C)C)nc(NCc2nonc2C)c1=O` [M867, (3S)-3-({(2S)-2-[5-tert-butyl-3-{[(4-methyl-1,2,5-oxadiazol-3-yl)methyl]amino}-2-oxopyrazin-1(2H)-yl]butanoyl}amino)-5-[methyl(pentyl)amino]-4-oxopentanoic acid], in series [3], the “effect on basal apoptotic parameters” value is “no effect”. Also, the Ki in [4] worked out at 29500 nM; in series [5], 495 nM; in series [7], 3440 nM; in series [10], 8.9 nM; in series [11] it was 4030 nM; in [12], 107 nM. The Ki is more than 100000 nM in [13], 1.4 nM in series [14] and 805 nM in [16]. Further, the “effect on DNA fragmentation” value in [1] (0.1 μM, cultured thymocytes) is reported as “without affecting”. Moreover, the concentration at 24 h in [6] (plasma) stood at 650 ± 180 nM; in series [6] (spleen), 370 ± 100 nM. For the same compound, in [8] (CLP rats, i.v. infusion over 24 h after CLP, first experiment (Fig. 2 C, n = 10)), the “reduction of αII-spectrin cleavage in thymocytes” value was 88%. Moreover, the “Spectrin cleavage OD (±SE)” value turned out to be 0.30 ± 0.01 OD in series [8] (CLP rats, first experiment (n = 10; vehicle 0.97, sham 0.21)) and 0.18 ± 0.01 OD in [8] (CLP rats, second experiment (n = 4-5; vehicle 0.58, sham 0.12)). Moreover, the “in vivo IC50 αII-spectrin cleavage” value in series [8] (setting [17]) is 0.5 mg/kg/h. Moreover, the “inhibition of αII-spectrin cleavage” value in series [8] (septic rats, 2 mg/kg/h) was “almost complete inhibition”. Also, in series [8] (setting [18]), the “doses achieving abolition of αII-spectrin cleavage” value was “below 2 mg/kg/h”. Moreover, in series [9] (CLP rats, i.v. infusion over 24 h after CLP, first experiment (Fig. 2 D, n = 10)), the “reduction of DNA fragmentation in thymocytes” value came to 57%. Also, the “Percentage of subdiploid cells (±SE)” value in series [9] (CLP rats, first experiment (n = 10; vehicle 25.12, sham 1.23)) is given as 11.61 ± 2.95%; in [9] (CLP rats, second experiment (n = 4-5; vehicle 33.49, sham 0.37)), 13.25 ± 4.70%. Also, in series [9] (setting [17]), the “in vivo IC50 DNA fragmentation” value was 2 mg/kg/h. Also, the “drug levels needed to inhibit DNA cleavage compared with αII-spectrin cleavage” value in series [9] (experimental peritonitis, rats) is “fourfold”. The “doses fully inhibiting DNA fragmentation” value in [9] (setting [18]) was “above 5 mg/kg/h”. Also, the “effect on DNA fragmentation in dose titration” value in series [9] (septic rats, doses up to 10 mg/kg/h) was “almost abrogated”. In addition, the caspase-3 processing result in [15] is listed as “processed equally well”.
